Tested on in the first data set: not listed separately
As to the kind of experiment: Lipophilicity, log D at pH 7.4. The class given is physicochemical. The following applies: buffer.
For the compound `N#Cc1c(-c2cccc(NC(=O)CCN)c2)cc(-c2ccc(F)cc2O)nc1NC(=O)c1cccs1`, the logD – broadly, the decadic logarithm of the distribution of all forms, ionised or not, between an organic phase and buffer at a given pH – amounted to 2.14.
`N#Cc1c(-c2cccc(NC(=O)C[C@@H]3CCCN3)c2)cc(-c2ccc(F)cc2O)nc1NC(=O)c1ccco1` yielded a logD of 2.29.
In turn, `N#Cc1c(-c2cccc(NC(=O)C[C@H]3CCCN3)c2)cc(-c2ccc(F)cc2O)nc1NC(=O)c1ccco1` came in with a log distribution coefficient (logD) of 2.13.
Turning to `CN(C)CC(=O)Nc1cccc(-c2cc(-c3ccc(F)cc3O)nc(NC(=O)c3ccco3)c2C#N)c1`, the logD came to 3.31.
On the same count and under the same terms, the figure for `CCN1CCN(c2cccc(-c3cc(-c4ccc(F)cc4O)nc(NC(=O)c4ccco4)c3C#N)c2)CC1` is 4.1.
Compound `CN(C)CCC(=O)Nc1cccc(-c2cc(-c3ccc(F)cc3O)nc(NC(=O)c3ccco3)c2C#N)c1` registered a logD of 2.95.
The compound `CN(C)CC(=O)Nc1cccc(-c2cc(-c3ccccc3O)nc(NC(=O)c3cccs3)c2C#N)c1` returned a logD of 3.07.
In turn, `CNCC(=O)Nc1cccc(-c2cc(-c3ccc(F)cc3O)nc(NC(=O)c3ccco3)c2C#N)c1` returned a log distribution coefficient (logD) of 2.66.
Regarding `CNCCC(=O)Nc1cccc(-c2cc(-c3ccc(F)cc3O)nc(NC(=O)c3ccco3)c2C#N)c1`, the logD was determined as 2.13.
For the compound `N#Cc1c(-c2cccc(N3CCNCC3)c2)cc(-c2ccc(F)cc2O)nc1NC(=O)c1ccco1`, the log distribution coefficient (logD) worked out at 2.72.

In a further data set the target is KiSS-1 receptor (Rattus norvegicus, UniProt Q924U1). Description: Displacement of [125I]metastin from rat GPR54 receptor expressed in CHO cells. The data set is classed as cell-based.
Chain of KiSS-1 receptor (Rattus norvegicus, UniProt Q924U1) (Q924U1 whole entry): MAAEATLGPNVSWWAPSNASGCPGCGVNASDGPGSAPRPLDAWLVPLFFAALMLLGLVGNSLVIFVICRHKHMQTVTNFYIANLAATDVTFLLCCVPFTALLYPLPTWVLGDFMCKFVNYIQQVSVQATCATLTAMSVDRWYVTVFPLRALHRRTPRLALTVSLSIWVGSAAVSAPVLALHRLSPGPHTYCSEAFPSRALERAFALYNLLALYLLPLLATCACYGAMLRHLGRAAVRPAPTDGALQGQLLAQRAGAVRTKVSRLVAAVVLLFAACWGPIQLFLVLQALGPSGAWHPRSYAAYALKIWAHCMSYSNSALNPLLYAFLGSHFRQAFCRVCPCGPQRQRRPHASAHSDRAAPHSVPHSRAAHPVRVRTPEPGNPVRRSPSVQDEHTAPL
Details: not given
Summed up: (§1)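 Membranes came from CHO cells stably expressing human or rat GPR54. They were incubated with 135 pM 125I-metastin (40–54) plus compound for 60 min at 25 °C, in Tris binding buffer pH 7.4 with protease inhibitors and 1 mg/ml BSA. Samples were filtered through PEI-pretreated GF/C filters, buffer-washed, and the bound radioactivity was counted.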
For the compound `N#Cc1c(-c2cccc(NC(=O)C[C@@H]3CCCN3)c2)cc(-c2ccc(F)cc2O)nc1NC(=O)c1ccco1`, the IC50 (as a rule, the concentration that gives 50% inhibition) worked out at 26 nM.
Compound `N#Cc1c(-c2cccc(NC(=O)C[C@H]3CCCN3)c2)cc(-c2ccc(F)cc2O)nc1NC(=O)c1ccco1` yielded a half-inhibitory concentration (IC50) of 38 nM.
`CN(C)CC(=O)Nc1cccc(-c2cc(-c3ccc(F)cc3O)nc(NC(=O)c3ccco3)c2C#N)c1` registered a half-maximal inhibitory concentration (IC50) of 130 nM.
Same read-out and setting: under `CCN1CCN(c2cccc(-c3cc(-c4ccc(F)cc4O)nc(NC(=O)c4ccco4)c3C#N)c2)CC1` stands 47 nM; under `CN(C)CCC(=O)Nc1cccc(-c2cc(-c3ccc(F)cc3O)nc(NC(=O)c3ccco3)c2C#N)c1`, 47 nM; under `CNCC(=O)Nc1cccc(-c2cc(-c3ccc(F)cc3O)nc(NC(=O)c3ccco3)c2C#N)c1`, 26 nM.
As to `CNCCC(=O)Nc1cccc(-c2cc(-c3ccc(F)cc3O)nc(NC(=O)c3ccco3)c2C#N)c1`, the half-inhibitory concentration (IC50) was 20 nM.
`N#Cc1c(-c2cccc(N3CCNCC3)c2)cc(-c2ccc(F)cc2O)nc1NC(=O)c1ccco1` had an IC50 of 15 nM.

The subject of a further data set is Caco-2. As to the kind of experiment: Ratio of permeability from basolateral to apical side to apical to basolateral side of human Caco-2 cells. The data set is classed as ADME, cell-based.
Details: not given
The gist of the method:
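Caco-2 monolayers were grown to confluence on collagen-coated polycarbonate Transwell membranes. Assay buffer was HBSS with 10 mmol/L HEPES, 15 mmol/L glucose and 1% BSA, pH 7.3–7.5. Compound was dosed apically or basolaterally at 37 °C, 5% CO2. Receivers were sampled at 1 and 2 h and donors at 2 h, in duplicate. A cell-free membrane corrected for nonspecific binding. The B-to-A/A-to-B ratio was derived.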
(Caco-2 cells form a polarised layer with tight junctions and transporters.)
In the case of `N#Cc1c(-c2cccc(NC(=O)CCN)c2)cc(-c2ccc(F)cc2O)nc1NC(=O)c1cccs1`, the Ratio came to 49.
The same measure, in the same setting: under `CN(C)CC(=O)Nc1cccc(-c2cc(-c3ccc(F)cc3O)nc(NC(=O)c3ccco3)c2C#N)c1` stands 1.4; under `CCN1CCN(c2cccc(-c3cc(-c4ccc(F)cc4O)nc(NC(=O)c4ccco4)c3C#N)c2)CC1`, 1.
Consider `CN(C)CCC(=O)Nc1cccc(-c2cc(-c3ccc(F)cc3O)nc(NC(=O)c3ccco3)c2C#N)c1`, for which the Ratio was 4.3.
Consider `CN(C)CC(=O)Nc1cccc(-c2cc(-c3ccccc3O)nc(NC(=O)c3cccs3)c2C#N)c1`, for which the Ratio is given as 1.
For the compound `N#Cc1c(-c2cccc(N3CCNCC3)c2)cc(-c2ccc(F)cc2O)nc1NC(=O)c1ccco1`, the Ratio worked out at 1.2.

In another data set the test system is Rattus norvegicus. As to the kind of experiment: Decrease in leutinizing hormone level in castrated Wistar rat plasma at 0.22 mg/kg, iv for 5 times with 10 mins interval measured after 60 mins postdose by radioimmunoassay. The class given is functional. Set-up: scale not given: the % may be the effect or the level left.
Details: not given
Summed up: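 Male Wistar rats, 11 weeks old, were castrated 7 days before testing. Compound was suspended at […] in 20% DMSO-40% PEG400. It was given at 0.22 mg/kg (0.8 ml/kg) via jugular catheter five times at 10 min intervals, for 1.1 mg/kg total. Vehicle served as control; n = 8 per group. Blood was drawn before dosing and at 25–180 min, then aprotinin–EDTA plasma was prepared. Values are means SE of eight.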
`N#Cc1c(-c2cccc(N3CCNCC3)c2)cc(-c2ccc(F)cc2O)nc1NC(=O)c1ccco1` displayed an Activity of 32%.

In a further data set the target is T1, KiSS-1 receptor (Homo sapiens, UniProt Q969F8). Description: Antagonist activity at human GPR54 receptor assessed as inhibition of metastin-induced calcium mobilization. The data set is classed as functional.
T1 sequence (Q969F8 whole entry): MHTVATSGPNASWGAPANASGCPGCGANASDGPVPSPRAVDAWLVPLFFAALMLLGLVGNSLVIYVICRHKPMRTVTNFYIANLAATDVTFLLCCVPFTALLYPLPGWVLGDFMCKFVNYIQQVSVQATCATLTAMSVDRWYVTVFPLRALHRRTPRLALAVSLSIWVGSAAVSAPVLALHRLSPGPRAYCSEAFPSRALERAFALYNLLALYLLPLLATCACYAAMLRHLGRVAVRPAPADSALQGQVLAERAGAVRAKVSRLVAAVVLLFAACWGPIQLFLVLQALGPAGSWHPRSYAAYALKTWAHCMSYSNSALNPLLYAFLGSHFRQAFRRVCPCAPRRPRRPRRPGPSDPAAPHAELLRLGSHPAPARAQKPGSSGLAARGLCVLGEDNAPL
Details: not given
Summed up: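 Cells in MEM with 10% dFBS, penicillin and streptomycin, plated at 30,000 cells/well and cultured overnight. Loaded 60 min at 37 °C in Hepes-buffered saline (pH 7.4) containing 0.1% BSA, Fluo-3AM, 1.25 mM probenecid and 0.04% Pluronic F-127. Washed at 37 °C in the same buffer with BSA and probenecid. Ca²⁺ mobilization read on FLIPR.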
Background: A change in cytosolic calcium serves as a functional read-out for many receptors and channels.
On to `N#Cc1c(-c2cccc(N3CCNCC3)c2)cc(-c2ccc(F)cc2O)nc1NC(=O)c1ccco1`, for which the IC50 was 930 nM.

A further data set addresses T1, KiSS-1 receptor. As to the kind of experiment: Displacement of [125I]metastin from human GPR54 receptor expressed in CHO cells. The data set is classed as cell-based.
Details: not given
The gist of the method:
as §1
(Displacement assays read how much labelled ligand stays bound in the presence of the test substance.)
In turn, `CN1CCC[C@H]1CC(=O)Nc1cccc(-c2cc(-c3ccc(F)cc3O)nc(NC(=O)c3ccco3)c2C#N)c1` returned an IC50 of 18 nM.
`CC(C)NC(C)CC(=O)Nc1cccc(-c2cc(-c3ccc(F)cc3O)nc(NC(=O)c3ccco3)c2C#N)c1` (racemic) registered an IC50 of 9.7 nM.
Take `CCN(CC)C(C)CC(=O)Nc1cccc(-c2cc(-c3ccc(F)cc3O)nc(NC(=O)c3ccco3)c2C#N)c1` (racemic): the IC50 was determined as 17 nM.
With `N#Cc1c(-c2cccc(NC(=O)C[C@@H]3CCCN3)c2)cc(-c2ccc(F)cc2O)nc1NC(=O)c1ccco1`, the 50% inhibitory concentration (IC50) amounted to 7.9 nM.
`CC(CC(=O)Nc1cccc(-c2cc(-c3ccc(F)cc3O)nc(NC(=O)c3ccco3)c2C#N)c1)N(C)C` (racemic) had an IC50 of 18 nM.
On the same count and under the same terms, under `N#Cc1c(-c2cccc(NC(=O)C[C@H]3CCCN3)c2)cc(-c2ccc(F)cc2O)nc1NC(=O)c1ccco1` stands 10 nM.
`CCN1CCN(Cc2cccc(-c3cc(-c4ccc(F)cc4O)nc(NC(=O)c4ccco4)c3C#N)c2)CC1`: the IC50 was 20 nM.
The same measure, in the same setting: the figure for `N#Cc1c(-c2cccc(NC(=O)CC3CCCCN3)c2)cc(-c2ccc(F)cc2O)nc1NC(=O)c1ccco1` (racemic) is 14 nM; for `CN(C)CC(=O)Nc1cccc(-c2cc(-c3ccc(F)cc3O)nc(NC(=O)c3ccco3)c2C#N)c1` it is 12 nM.
Same read-out and setting: under `CCN1CCN(c2cccc(-c3cc(-c4ccc(F)cc4O)nc(NC(=O)c4ccco4)c3C#N)c2)CC1` stands 11 nM.
In the case of `CN(C)CCC(=O)Nc1cccc(-c2cc(-c3ccc(F)cc3O)nc(NC(=O)c3ccco3)c2C#N)c1`, the concentration for half-maximal inhibition (IC50) amounted to 10 nM.
As for `CN(C)CC(=O)Nc1cccc(-c2cc(-c3ccccc3O)nc(NC(=O)c3cccs3)c2C#N)c1`, the half-inhibitory concentration (IC50) was 180 nM.
In the case of `CCC(CC(=O)Nc1cccc(-c2cc(-c3ccc(F)cc3O)nc(NC(=O)c3ccco3)c2C#N)c1)N(CC)CC` (racemic), the IC50 was found to be 22 nM.
The compound `CN(C)CCNC(=O)c1cccc(-c2cc(-c3ccc(F)cc3O)nc(NC(=O)c3ccco3)c2C#N)c1` registered an IC50 of 20 nM.
`N#Cc1c(-c2cccc(CN3CCCNCC3)c2)cc(-c2ccc(F)cc2O)nc1NC(=O)c1ccco1` returned an IC50 of 25 nM.
The same measure, in the same setting: the figure for `CCNC(CC)CC(=O)Nc1cccc(-c2cc(-c3ccc(F)cc3O)nc(NC(=O)c3ccco3)c2C#N)c1` (racemic) is 8 nM.
Consider `CCN(CC)CC(=O)Nc1cccc(-c2cc(-c3ccc(F)cc3O)nc(NC(=O)c3ccco3)c2C#N)c1`, for which the IC50 was 30 nM.
Compound `N#Cc1c(-c2cccc(N3CCCNCC3)c2)cc(-c2ccc(F)cc2O)nc1NC(=O)c1ccco1` came in with a half-inhibitory concentration (IC50) of 7.3 nM.
`CCN(C)CCC(=O)Nc1cccc(-c2cc(-c3ccc(F)cc3O)nc(NC(=O)c3ccco3)c2C#N)c1` came in with an IC50 of 10 nM.
In turn, `CCN(CC)CCC(=O)Nc1cccc(-c2cc(-c3ccc(F)cc3O)nc(NC(=O)c3ccco3)c2C#N)c1` showed a concentration for half-maximal inhibition (IC50) of 16 nM.
Turning to `CCNC(C)CC(=O)Nc1cccc(-c2cc(-c3ccc(F)cc3O)nc(NC(=O)c3ccco3)c2C#N)c1` (racemic), the concentration for half-maximal inhibition (IC50) was found to be 10 nM.
On the same count and under the same terms, under `CNCC(=O)Nc1cccc(-c2cc(-c3ccc(F)cc3O)nc(NC(=O)c3ccco3)c2C#N)c1` stands 8.4 nM; under `CN1CCN(c2cccc(-c3cc(-c4ccc(F)cc4O)nc(NC(=O)c4ccco4)c3C#N)c2)CC1`, 15 nM.
`CN(C)CCN(C)c1cccc(-c2cc(-c3ccc(F)cc3O)nc(NC(=O)c3ccco3)c2C#N)c1` came in with an IC50 of 30 nM.
On the same count and under the same terms, the figure for `N#Cc1c(-c2cccc(NC(=O)CN)c2)cc(-c2ccc(F)cc2O)nc1NC(=O)c1ccco1` is 4.1 nM; for `CNCCC(=O)Nc1cccc(-c2cc(-c3ccc(F)cc3O)nc(NC(=O)c3ccco3)c2C#N)c1` it is 4.6 nM; for `N#Cc1c(-c2cccc(NC(=O)[C@H]3CCCN3)c2)cc(-c2ccc(F)cc2O)nc1NC(=O)c1ccco1` it is 16 nM.
Same read-out and setting: under `N#Cc1c(-c2cccc(CN3CCNCC3)c2)cc(-c2ccc(F)cc2O)nc1NC(=O)c1ccco1` stands 9.7 nM; under `N#Cc1c(-c2cccc(NC(=O)CN3CCCC3)c2)cc(-c2ccc(F)cc2O)nc1NC(=O)c1ccco1`, 15 nM; under `CN1CCN(Cc2cccc(-c3cc(-c4ccc(F)cc4O)nc(NC(=O)c4ccco4)c3C#N)c2)CC1`, 18 nM.
`N#Cc1c(-c2cccc(N3CCNCC3)c2)cc(-c2ccc(F)cc2O)nc1NC(=O)c1ccco1` returned a half-maximal inhibitory concentration (IC50) of 3.6 nM.

The record behind these values is ChEMBL document CHEMBL1177674, “2-acylamino-4,6-diphenylpyridine derivatives as novel GPR54 antagonists with good brain exposure and in vivo efficacy for plasma LH level in male rats” (Bioorg Med Chem, 2010).
